14 compounds from ChEMBL document CHEMBL1129991, “Inhibition of uridine phosphorylase. Synthesis and structure-activity relationships of aryl-substituted 1-((2-hydroxyethoxy)methyl)-5-(3-phenoxybenzyl)uracil” (J Med Chem, 1997) can be followed below.

A word on the IC50: it is the concentration that inhibits the measured activity by half.

Structures are written as SMILES.

The experiment is described as follows: Tested for inhibition of Uridine Phosphorylase (UrdPase) in murine liver. Summed up: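 Mouse liver enzyme in a radiochemical assay: [2-¹⁴C]uridine (170 µM, 7.1 µCi/µmol) converted to [2-¹⁴C]uracil in 20 mM potassium phosphate pH 8.0, 1 mM EDTA, 1 mM dithiothreitol, with or without inhibitor. Incubated 30 min at 37 °C, stopped by heating 1 min at 100 °C. Uridine and uracil separated by TLC. Enzyme amount set to give 10% conversion uninhibited.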
`O=c1[nH]c(=O)n(COCCO)cc1Cc1cccc(Oc2ccc(Cl)cc2)c1`: the IC50 was 84 nM. Consider `O=c1[nH]c(=O)n(COCCO)cc1Cc1cccc(Oc2cccc(F)c2)c1`, for which the IC50 came to 14 nM. As to `O=c1[nH]c(=O)n(COCCO)cc1Cc1cccc(Oc2ccccc2)c1`, the IC50 was determined as 14 nM. For `O=c1[nH]c(=O)n(COCCO)cc1Cc1cccc(Oc2ccc(F)cc2)c1` the value was 98 nM; for `O=c1[nH]c(=O)n(COC(CO)CO)cc1Cc1cccc(Oc2ccc(F)cc2)c1`, 22 nM; for `O=c1[nH]c(=O)n(COCCO)cc1Cc1cccc(Oc2cccc(Cl)c2)c1`, 15 nM.

Compound `COc1cccc(Oc2cccc(Cc3cn(COCCO)c(=O)[nH]c3=O)c2)c1` displayed a half-inhibitory concentration (IC50) of 31 nM. For `Cc1cccc(Oc2cccc(Cc3cn(COCCO)c(=O)[nH]c3=O)c2)c1` the value was 13 nM; for `O=c1[nH]c(=O)n(COCCO)cc1Cc1cccc(Oc2cccc(C(F)(F)F)c2)c1`, 32 nM. For `O=c1[nH]c(=O)n(COC(CO)CO)cc1Cc1cccc(Oc2cccc(Cl)c2)c1` the value was 1.4 nM; for `COc1ccc(Oc2cccc(Cc3cn(COCCO)c(=O)[nH]c3=O)c2)cc1`, 210 nM.

In the case of `N#Cc1cccc(Oc2cccc(Cc3cn(COCCO)c(=O)[nH]c3=O)c2)c1`, the IC50 was found to be 5.9 nM. The compound `O=c1[nH]c(=O)n(COC(CO)CO)cc1Cc1cccc(Oc2ccccc2)c1` had an IC50 of 10 nM. For `O=c1[nH]c(=O)n(COC(CO)CO)cc1Cc1cccc(Oc2cccc(F)c2)c1`, the half-maximal inhibitory concentration (IC50) is 8.2 nM.
